Key:
[1] = biological target: Geranylgeranyl transferase type I (Homo sapiens, UniProt P49354+P53609); experiment: Inhibition of human geranylgeranyltransferase-1 assessed as incorporation of [3H]GGPP into H-Ras-CVLL; assay type: protein-complex assay
Outline: (§1)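 In vitro radiometric assay measuring transfer of [3H]FPP (FTase) or [3H]GGPP (GGTase-I) onto recombinant H-Ras-CVLS or H-Ras-CVLL, respectively.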

[2] = biological target: Protein farnesyltransferase (Homo sapiens, UniProt P49354+P49356); experiment: Inhibition of human farnesyltransferase assessed as incorporation of [3H]FPP into H-Ras-CVLS; assay type: protein-complex assay; outline: as §1
Homo sapiens = organism: Homo sapiens; experiment: Selectivity ratio of IC50 for human geranylgeranyltransferase-1 to IC50 for human farnesyltransferase
[3] = biological target: Geranylgeranyl transferase type 1 (Mus musculus, UniProt Q61239+Q8BUY9); experiment: Inhibition of Rap1A geranylgeranylation expressed in mouse NIH3T3 cells; assay type: functional, cell-based
Outline: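 Oncogenic H-Ras-transformed NIH3T3 cells were treated with a range of inhibitor concentrations. […] Detection used peroxidase-conjugated secondary antibodies and enhanced chemiluminescence. IC50 is the mean of three independent assays ± SD unless stated otherwise.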

[4] = biological target: Protein farnesyltransferase (Mus musculus, UniProt Q61239+Q8K2I1); experiment: Inhibition of H-Ras farnesylation expressed in mouse NIH3T3 cells; assay type: functional, cell-based
Outline: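 Oncogenic H-Ras-transformed NIH3T3 cells were treated with a range of inhibitor concentrations. Detection used peroxidase-conjugated secondary antibodies and enhanced chemiluminescence. IC50 is the mean of three independent assays ± SD unless stated otherwise.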

Row | Compound | IC50 [1] [nM] | IC50 [2] [nM] | Selectivity ratio (Homo sapiens) | IC50 [3] [nM] | IC50 [4] [nM]
1 | Cn1cnc(S(=O)(=O)N(Cc2ccccc2)[C@H]2CCC[C@@H]2N(Cc2cncn2C)c2ccc(C#N)cc2)c1 (racemic) | 9150 | 450 | 20 |  | 
2 | Cn1cnc(S(=O)(=O)N(CCN(Cc2cncn2C)c2ncc(C#N)cn2)CC2CCN(c3ncccn3)CC2)c1 | > 10000 | 620 | > 16 |  | 
3 | Cn1cnc(S(=O)(=O)N(CCN(Cc2cncn2C)c2c(F)cc(C#N)cc2F)CC2CCN(c3ncccn3)CC2)c1 | > 10000 | 290 | > 34 |  | 
4 | Cn1cnc(S(=O)(=O)N(CCN(Cc2c[nH]cn2)c2ccccc2)Cc2ccccc2)c1 |  |  | 1.6 |  | 
5 | Cn1cnc(S(=O)(=O)N(CCN(Cc2cncn2C)c2ccc(C#N)nc2)CC2CCN(c3ncccn3)CC2)c1 | > 10000 | 520 |  |  | 
6 | Cn1cnc(S(=O)(=O)N(CCN(Cc2cncn2C)c2ccc(C#N)cc2F)CC2CCN(c3ncccn3)CC2)c1 | > 10000 | 64 | > 156 |  | 
7 | Cn1cnc(S(=O)(=O)N(CCN(Cc2cncn2C)c2ccc(C#N)c(F)c2)CC2CCN(c3ncccn3)CC2)c1 | 9400 | 230 | 41 |  | 
8 | Cn1cnc(S(=O)(=O)N(CCN(Cc2cncn2C)c2ccc(C#N)cc2Cl)CC2CCN(c3ncccn3)CC2)c1 | > 10000 | 550 |  |  | 
9 | Cn1cnc(S(=O)(=O)N(CCN(Cc2cnc[nH]2)c2ccc(Br)cc2)Cc2ccccc2)c1 |  |  |  | > 10000 | 5700
10 | Cn1cnc(S(=O)(=O)N(Cc2ccccc2)[C@H]2CC[C@@H](N(Cc3cncn3C)c3ccc(C#N)cc3)C2)c1 (racemic) | > 10000 | 650 | > 15 |  | 
11 | Cc1ccc(CN(CCN(Cc2cncn2C)c2ccc(C#N)cc2)S(=O)(=O)c2cn(C)cn2)cc1 | 580 | 370 |  | > 10000 | 2000
12 | Cn1cnc(S(=O)(=O)N(CCN(Cc2cncn2C)c2ccc(C#N)cn2)CC2CCN(c3ncccn3)CC2)c1 | > 10000 | 110 | > 91 |  | 
13 | Cn1cnc(S(=O)(=O)N(CCN(Cc2c[nH]cn2)c2ccc(Br)cc2)Cc2ccccc2)c1 |  |  | 6 |  | 
14 | Cn1cnc(S(=O)(=O)N(CCN(Cc2cncn2C)c2c(F)c(F)c(C#N)c(F)c2F)CC2CCN(c3ncccn3)CC2)c1 | 8750 | 490 | 18 |  | 
15 | CN(C)c1cccc2c(S(=O)(=O)N(CCN(Cc3cncn3C)c3ccc(C#N)cc3)Cc3ccccc3)cccc12 | 10000 | 160 |  | > 10000 | 
16 | Cn1cncc1CN(CCN(CC1CCCCC1)S(=O)(=O)c1ccccn1)c1ccc(C#N)cc1F |  |  | 2.1 | 2700 | 88.7
17 | Cn1cnc(S(=O)(=O)N(CCN(Cc2cnc[nH]2)c2ccccc2)Cc2ccccc2)c1 | > 10000 |  |  | > 10000 | > 10000

The remaining lines, values ahead:

Row | IC50 [1] [nM] | IC50 [2] [nM] | Selectivity ratio (Homo sapiens) | IC50 [3] [nM] | IC50 [4] [nM] | Compound
18 | 630 | 54 | 12 | > 10000 | 300 | Cc1cccc(CN(CCN(Cc2cncn2C)c2ccc(C#N)cc2)S(=O)(=O)c2cn(C)cn2)c1
19 | > 10000 | 510 | > 20 | > 10000 | > 10000 | Cn1cnc(S(=O)(=O)N(CCN(Cc2cncn2C)c2ccc(C#N)cc2)CC2CCN(c3ncccn3)CC2)c1
20 | > 10000 | 5300 | > 2 |  |  | Cn1cnc(S(=O)(=O)N(CCN(Cc2cncn2C)c2ccc(C(N)=O)cc2)Cc2ccccc2)c1
21 | 5800 | 390 | 15 | > 10000 | 4000 | Cn1cnc(S(=O)(=O)N(CCN(Cc2cncn2C)c2ccc(C#N)cc2)Cc2ccc(-n3cccc3)cc2)c1
22 | > 10000 |  | > 2.7 | > 2000 | > 2000 | Cn1cnc(S(=O)(=O)N(CCN(Cc2cncn2C)c2ccc(C#N)cc2)CC2CCN(C(=O)OC(C)(C)C)CC2)c1
23 | 5000 | 6850 | 0.7 |  |  | Cn1cnc(S(=O)(=O)N(CCN(Cc2cncn2C)c2ccc(-c3ccccc3)cc2)Cc2ccccc2)c1
24 |  |  | 65 |  |  | Cn1cncc1CN(CCN(Cc1ccccc1)S(=O)(=O)C1CC1)c1ccc(C#N)cc1
25 | 7300 | 1700 | 4.3 | > 10000 | 5000 | Cn1cnc(S(=O)(=O)N(CCN(Cc2cncn2C)c2ccc(C#N)cc2)Cc2ccc(-c3ccccc3)cc2)c1
26 | 940 | 67 | 14 | > 10000 | 400 | Cn1cnc(S(=O)(=O)N(CCN(Cc2cncn2C)c2ccc(C#N)cc2)Cc2ccsc2)c1
27 |  |  | 6.7 | > 10000 | 1600 | Cn1cnc(S(=O)(=O)N(CCN(Cc2cncn2C)c2ccc(Br)cc2)Cc2ccccc2)c1
28 | > 10000 | 72 |  | > 10000 | > 10000 | Cn1cnc(S(=O)(=O)N(CCN(Cc2cncn2C)c2ccc(C#N)cc2)Cc2ccncc2)c1
29 | 5900 | 2300 | 2.6 | > 10000 | 400 | Cn1cnc(S(=O)(=O)N(CCN(Cc2cncn2C)c2ccc(C#N)cc2)Cc2cccs2)c1
30 | 2700 |  |  | > 10000 | 1900 | Cn1cnc(S(=O)(=O)N(CCN(Cc2cncn2C)c2ccc(C#N)cc2)Cc2ccccc2)c1
31 | > 10000 | 5300 |  |  |  | Cc1c(CN(CCN(Cc2cncn2C)c2ccc(C#N)cc2)S(=O)(=O)c2cn(C)cn2)cnn1C
32 | > 10000 | 6200 | > 1.6 | > 10000 | > 10000 | Cc1nc(C)c(CN(CCN(Cc2cncn2C)c2ccc(C#N)cc2)S(=O)(=O)c2cn(C)cn2)s1
33 | > 10000 | > 10000 |  |  |  | Cn1cnc(S(=O)(=O)N(CCN(Cc2cncn2C)c2ccc(C(=O)O)cc2)Cc2ccccc2)c1
34 | > 10000 | 1000 | > 10 |  |  | Cn1cnc(S(=O)(=O)N(Cc2ccccc2)[C@@H]2CCC[C@@H]2N(Cc2cncn2C)c2ccc(C#N)cc2)c1 (racemic)
35 |  |  | 85 | > 10000 | 70 | CCCS(=O)(=O)N(CCN(Cc1cncn1C)c1ccc(C#N)cc1)Cc1ccccc1
36 | 4900 | 5400 | 0.9 |  |  | Cn1cnc(S(=O)(=O)N(CCN(Cc2cncn2C)c2ccc(C(=O)OC(C)(C)C)cc2)Cc2ccccc2)c1
37 | 820 | 25 |  | > 10000 | 90 | Cn1cncc1CN(CCN(Cc1ccccc1)S(=O)(=O)c1ccccn1)c1ccc(C#N)cc1
38 | 7050 | 380 | 19 |  |  | Cn1cnc(S(=O)(=O)N(Cc2ccccc2)[C@@H]2CC[C@@H](N(Cc3cncn3C)c3ccc(C#N)cc3)C2)c1 (racemic)
39 | 4600 | 420 | 11 |  |  | Cn1cnc(S(=O)(=O)N(CCCN(Cc2cncn2C)c2ccc(C#N)cc2)Cc2ccccc2)c1
40 | > 10000 | 720 | > 14 | > 10000 |  | C#CCN(CCN(Cc1cncn1C)c1ccc(C#N)cc1)S(=O)(=O)c1cn(C)cn1
41 |  | 78 |  | > 10000 | 5000 | Cn1cnc(S(=O)(=O)N(CCN(Cc2cncn2C)c2ccc(C#N)cc2)Cc2cccc(C#N)c2)c1

Reference: ChEMBL document CHEMBL1255187, “Structure-based design and synthesis of potent, ethylenediamine-based, mammalian farnesyltransferase inhibitors as anticancer agents” (J Med Chem, 2010)
